Laboratory results published in ChEMBL document CHEMBL1138783, “Subtype selective substrates for histone deacetylases” (J Med Chem, 2004).
Square brackets hold non-standard residues; d marks the D form. Peptide text beside a SMILES is read from it. * marks the point of attachment. Asu = N[C@@H](CCCCCC(=O)O)C(=O)O; Aib = CC(C)(N)C(=O)O; NHOH = ON*

What was measured:
[1] = target: Histone deacetylase; experiment: Inhibitory activity against rat liver Histone deacetylase with substrate 3a
[2] = target: Histone deacetylase; experiment: Inhibitory activity against rat liver Histone deacetylase with substrate 3b
[3] = target: Histone deacetylase; experiment: Inhibitory activity against rat liver Histone deacetylase with substrate 5b
[4] = tested on: HDAC6/HDAC1 (Homo sapiens); experiment: Selectivity ratio for Histone deacetylase 6 versus Histone deacetylase 1
[5] = tested on: histone deacetylase (HDAC); experiment: Percent conversion by rat liver histone deacetylase (HDAC) was determined after 1 h; assay type: ADME; conditions: read-out: Conversion
In short: (§1)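 Deacetylase from rat liver, purified by ammonium sulfate precipitation and Q-sepharose NaCl-gradient chromatography (class I and II subtypes), in phosphate buffer pH 7.9 (EDTA, NaCl, glycerol, 2-mercaptoethanol). Enzyme preincubated 15 min at 4 °C, then run at 37 °C with candidate substrate and 7-hydroxycoumarin internal standard. Stopped with HCl/sodium acetate, ethyl acetate extraction, reversed-phase HPLC with fluorescence detection. Conversion taken against no-enzyme control. Duplicates.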

[6] = tested on: histone deacetylase (HDAC); experiment: Percent conversion by rat liver histone deacetylase (HDAC) was determined after 2 h; assay type: ADME; conditions: read-out: Conversion; in short: as §1
[7] = tested on: histone deacetylase (HDAC); experiment: Percent conversion by rat liver histone deacetylase (HDAC) was determined after 3 h; assay type: ADME; conditions: read-out: Conversion; in short: as §1
[8] = tested on: histone deacetylase (HDAC); experiment: Percent conversion by rat liver histone deacetylase (HDAC) was determined after 24 h; assay type: ADME; conditions: read-out: Conversion; in short: as §1
[9] = tested on: histone deacetylase (HDAC); experiment: Percent conversion by rat liver histone deacetylase (HDAC) was determined after 6 h; assay type: ADME; conditions: read-out: Conversion; in short: as §1
[10] = target: Histone deacetylase; experiment: Inhibitory concentration against rat liver histone deacetylase (HDAC) with substrate 5a
[11] = target: Histone deacetylase; experiment: Inhibitory concentration against rat liver histone deacetylase (HDAC) with substrate 3a

| Structure (SMILES) | IC50 [1] [nM] | IC50 [2] [nM] | IC50 [3] [nM] | Selectivity [4] | metabolised at 1 h [5] [%] | metabolised at 2 h [6] [%] | metabolised at 3 h [7] [%] | metabolised at 24 h [8] [%] | metabolised at 6 h [9] [%] | IC50 [10] [nM] | IC50 [11] [nM] |
| --- | --- | --- | --- | --- | --- | --- | --- | --- | --- | --- | --- |
| Cc1cc(=O)oc2cc(NC(=O)[C@H](CCCCNC(=O)C(F)(F)F)NC(=O)OCc3ccccc3)ccc12 | – | – | – | – | 16 | 41 | 57 | 64 | 54 | – | – |
| CN(C)c1ccc(C(=O)NCCCCCCC(=O)NO)cc1 | 78.2 | 148 | 3512 | – | – | – | – | – | – | – | – |
| CC(=O)NCCCC[C@H](NC(=O)OC(C)(C)C)C(=O)Nc1ccc2c(C)cc(=O)oc2c1 | – | – | – | – | 38 | 60 | 70 | 100 | 91 | – | – |
| CC(=O)NCCCC[C@H](NC(=O)OCc1ccccc1)C(=O)Nc1ccc2c(C)cc(=O)oc2c1 | – | – | – | – | 67 | 87 | 93 | 100 | 96 | – | – |
| Cc1cc(=O)oc2cc(NC(=O)[C@H](CCCCNC(=O)Cc3ccccc3)NC(=O)OCc3ccccc3)ccc12 | – | – | – | – | 0 | 0 | 0 | 0 | 0 | – | – |
| CC(=O)NCCCC[C@H](NC(=O)OC(C)(C)C)C(=O)Nc1ccc2c(C(F)(F)F)cc(=O)oc2c1 | – | – | – | – | 30 | 43 | 47 | 96 | 68 | – | – |
| CC(=O)NCCCC[C@H](NC(=O)OCC1c2ccccc2-c2ccccc21)C(=O)Nc1ccc2c(C)cc(=O)oc2c1 | – | – | – | – | 47 | 74 | 78 | 90 | 86 | – | – |

Other lines, results leading:

| IC50 [1] [nM] | IC50 [2] [nM] | IC50 [3] [nM] | Selectivity [4] | metabolised at 1 h [5] [%] | metabolised at 2 h [6] [%] | metabolised at 3 h [7] [%] | metabolised at 24 h [8] [%] | metabolised at 6 h [9] [%] | IC50 [10] [nM] | IC50 [11] [nM] | Structure (SMILES) |
| --- | --- | --- | --- | --- | --- | --- | --- | --- | --- | --- | --- |
| 256 | 488 | 241 | – | – | – | – | – | – | – | – | CN(C)c1ccc(C(=O)NCCCCCCCC(=O)NO)cc1 |
| 55.7 | 80.4 | 6.29 | 34 | – | – | – | – | – | – | – | CC[C@@H](C)[C@@H]1NC(=O)[C@@H](Cc2ccc(OC)cc2)NC(=O)[C@H](CCCCCC(=O)NO)NC(=O)[C@H]2CCCN2C1=O |
| 137 | 226 | 21.2 | – | – | – | – | – | – | – | – | CC1(C)NC(=O)[C@H](CCCCCC(=O)NO)NC(=O)[C@H]2CCCN2C(=O)[C@H](Cc2ccccc2)NC1=O (cyclo([Aib]F[dP][Asu](NHOH))) |
| – | – | – | – | 20 | 33 | 47 | 87 | 74 | – | – | CCC(=O)NCCCC[C@H](NC(=O)OCc1ccccc1)C(=O)Nc1ccc2c(C)cc(=O)oc2c1 |
| – | – | – | – | 0 | 9 | 0 | 14 | 3 | – | – | CC(=O)NCCCC[C@@H](NC(=O)OCc1ccccc1)C(=O)Nc1ccc2c(C)cc(=O)oc2c1 |
| – | – | – | – | – | – | – | – | – | 640 | 216 | CN(C)c1ccc(C(=O)NCCCCCC(=O)NO)cc1 |
| – | – | – | – | 0 | 1 | 12 | 48 | 21 | – | – | CCCC(=O)NCCCC[C@H](NC(=O)OCc1ccccc1)C(=O)Nc1ccc2c(C)cc(=O)oc2c1 |
| 349 | 411 | 65.6 | – | – | – | – | – | – | – | – | O=C(CCCCC[C@@H]1NC(=O)[C@H]2CCCN2C(=O)[C@H](Cc2ccccc2)NC(=O)[C@H](Cc2ccccc2)NC1=O)NO |
